In ChEMBL document CHEMBL1828575, “Design, synthesis and antiproliferative activities of biarylolefins based on polyhydroxylated and carbohydrate scaffolds” (Eur J Med Chem, 2011):

Key:
Type in all cases: functional
U-251 = test: Cytotoxicity against human U251 cells assessed as cellular growth at 10 uM after 48 hrs by SRB assay
Method in brief: (§1)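 NCI-60 panel lines grown in RPMI 1640 with 5% FBS and 2 mM L-glutamine. Plated at 5000–40,000 cells/well and preincubated 24 h at 37 °C, 5% CO₂, with time-zero plates fixed in TCA. Compounds, dissolved in DMSO and diluted in medium, were applied for 48 h. Cells were TCA-fixed (10% final for adherent, 16% for suspension) and stained with 0.4% SRB in 1% acetic acid. Dye was solubilised in 10 mM Tris base and read at 515 nm; growth was expressed as a percentage of untreated control.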

SK-MEL-5 = test: Antitumor activity against human SK-MEL-5 cells after 48 hrs by SRB assay; conditions: SK-MEL-5, 48 h
Method in brief: (§2)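 NCI60 panel cells grown in RPMI 1640 with 5% FBS and 2 mM L-glutamine, plated at 5000–40,000 cells/well and preincubated 24 h at 37 °C, 5% CO₂. Compound was added from DMSO at five concentrations, 10-fold or 1/2 log dilutions, then incubated 48 h.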

PC-3 = test: Antitumor activity against human PC3 cells after 48 hrs by SRB assay; conditions: PC-3, 48 h
Method in brief: (§3)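 NCI60 panel in RPMI 1640 with 5% FBS and 2 mM L-glutamine. Cells were plated at 5000–40,000/well by doubling time, held 24 h, then time-zero plates were TCA-fixed. Five concentrations (10-fold or half-log dilutions of DMSO stocks) were applied for 48 h at 37 °C, 5% CO2. Cells were fixed with cold TCA (10% final adherent, 16% suspension) and stained with 0.4% SRB. Bound dye was dissolved in 10 mM Tris and read at 515 nm. GI50, TGI and LC50 were calculated per line.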

TK-10 = test: Antitumor activity against human TK10 cells after 48 hrs by SRB assay; conditions: TK-10, 48 h; method in brief: as §2
LOX IMVI = test: Cytotoxicity against human LOXIMVI cells assessed as cellular growth at 10 uM after 48 hrs by SRB assay
Method in brief: (§4)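 NCI60 single-dose screen of cells in RPMI 1640 with 5% FBS and 2 mM L-glutamine, preincubated 24 h at 37 °C, 5% CO₂. Cells were then exposed 48 h to compound added from DMSO stock. TCA-fixed, stained with 0.4% SRB in 1% acetic acid, dye solubilised in 10 mM Tris base and read at 515 nm. Growth is given as percent of untreated control.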

HCT-116 = test: Cytotoxicity against human HCT116 cells assessed as cellular growth at 10 uM after 48 hrs by SRB assay; method in brief: as §4
HOP-62 = test: Antitumor activity against human HOP62 cells after 48 hrs by SRB assay; conditions: HOP-62, 48 h; method in brief: as §3
HL-60(TB) = test: Cytotoxicity against human HL-60(TB) cells assessed as cellular growth at 10 uM after 48 hrs by SRB assay
COLO 205 = test: Antitumor activity against human COLO205 cells after 48 hrs by SRB assay; conditions: COLO 205, 48 h; method in brief: as §3
KM12 = test: Cytotoxicity against human KM12 cells assessed as cellular growth at 10 uM after 48 hrs by SRB assay; method in brief: as §4
RPMI-8226 = test: Antitumor activity against human RPMI8226 cells after 48 hrs by SRB assay; conditions: RPMI-8226, 48 h; method in brief: as §3
BT-549 = test: Antitumor activity against human BT549 cells after 48 hrs by SRB assay; conditions: BT-549, 48 h
Method in brief: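 NCI60 screen: cells grown in RPMI 1640 with 5% FBS and 2 mM L-glutamine, plated at 5000–40,000 cells/well by doubling time, preincubated 24 h at 37 °C with 5% CO2. Compounds were diluted from DMSO stocks and given for 48 h, at five concentrations for dose response. A time-zero plate was TCA-fixed. Cells were TCA-fixed, stained with 0.4% SRB and read at 515 nm, with growth expressed relative to untreated controls.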

SR = test: Cytotoxicity against human SR cells assessed as cellular growth at 10 uM after 48 hrs by SRB assay; method in brief: as §1
A498 = test: Antitumor activity against human A498 cells after 48 hrs by SRB assay; conditions: A498, 48 h; method in brief: as §3
MOLT-4 = test: Antitumor activity against human MOLT4 cells after 48 hrs by SRB assay; conditions: MOLT-4, 48 h; method in brief: as §3
NCI-H23 = test: Antitumor activity against human NCI-H23 cells after 48 hrs by SRB assay; conditions: NCI-H23, 48 h; method in brief: as §3
786-0 [1] = test: Cytotoxicity against human 786-0 cells assessed as cellular growth at 10 uM after 48 hrs by SRB assay; method in brief: as §4
MCF7 = test: Antitumor activity against human MCF7 cells after 48 hrs by SRB assay; conditions: MCF7, 48 h; method in brief: as §3
786-0 [2] = test: Antitumor activity against human 786-0 cells after 48 hrs by SRB assay; conditions: 786-0, 48 h; method in brief: as §3
HOP-92 = test: Antitumor activity against human HOP92 cells after 48 hrs by SRB assay; conditions: HOP-92, 48 h; method in brief: as §3
[3] = read-out: LC50 (the source's name)
[4] = read-out: pLC50 (the source's name) (converted)

COc1ccc(/C(=C2\O[C@@H]([C@H]3COC(C)(C)O3)[C@H]3OC(C)(C)O[C@@H]23)c2cc(OC)c(OC)c(OC)c2)cc1O
Activity (U-251): 61.19% | GI50 (SK-MEL-5): 4.07 µM | LC50 (SK-MEL-5): 51.4 µM | TGI (SK-MEL-5): 15.4 µM | CC50 (PC-3; [3]): > 100 µM | TGI (PC-3; read-out: TGI): > 100 µM | GI50 (PC-3; read-out: pGI50 (converted)): 4.17 µM | CC50 (PC-3; [4]): > 100 µM | TGI (PC-3; read-out: pTGI): > 100 µM | GI50 (TK-10; read-out: GI50): 3.66 µM | CC50 (TK-10; [3]): > 100 µM | TGI (TK-10; read-out: TGI): 86.3 µM | GI50 (TK-10; read-out: pGI50 (converted)): 36.3 µM | CC50 (TK-10; [4]): > 100 µM | TGI (TK-10; read-out: pTGI (converted)): 87.1 µM | Activity (LOX IMVI): 47.56% | Activity (HCT-116): 78.08% | GI50 (HOP-62): 10.9 µM | TGI (HOP-62): 34.7 µM | CC50 (HOP-62; [3]): > 100 µM | Activity (HL-60(TB)): -0.37% | GI50 (COLO 205; read-out: GI50): 27.3 µM | CC50 (COLO 205; [3]): > 100 µM | TGI (COLO 205; read-out: TGI): 63.7 µM | GI50 (COLO 205; read-out: pGI50 (converted)): 27.5 µM | CC50 (COLO 205; [4]): > 100 µM | TGI (COLO 205; read-out: pTGI (converted)): 63.1 µM | Activity (KM12): 5.71% | LC50 (concentration killing 50% of starting cells) (RPMI-8226): > 100 µM | GI50 (RPMI-8226; read-out: GI50): 4.82 µM | TGI (RPMI-8226; read-out: TGI): 34 µM | GI50 (RPMI-8226; read-out: pGI50 (converted)): 4.79 µM | CC50 (RPMI-8226; [4]): > 100 µM | TGI (RPMI-8226; read-out: pTGI (converted)): 33.9 µM | CC50 (BT-549; [3]): > 100 µM | CC50 (BT-549; [4]): > 100 µM | Activity (SR): -13.6% | GI50 (A498; read-out: GI50): 32.1 µM | CC50 (A498; [3]): > 100 µM | TGI (A498; read-out: TGI): 97.4 µM | GI50 (A498; read-out: pGI50 (converted)): 32.4 µM | CC50 (A498; [4]): > 100 µM | TGI (A498; read-out: pTGI (converted)): 97.7 µM | LC50 (concentration killing 50% of cells) (MOLT-4): > 100 µM | GI50 (MOLT-4; read-out: GI50): 24.2 µM | TGI (MOLT-4; read-out: TGI): > 100 µM | GI50 (MOLT-4; read-out: pGI50 (converted)): 24 µM | CC50 (MOLT-4; [4]): > 100 µM | TGI (MOLT-4; read-out: pTGI): > 100 µM | GI50 (NCI-H23; read-out: GI50): 21.8 µM | CC50 (NCI-H23; [3]): > 100 µM | TGI (NCI-H23; read-out: TGI): 74.9 µM | GI50 (NCI-H23; read-out: pGI50 (converted)): 20.9 µM | CC50 (NCI-H23; [4]): > 100 µM | TGI (NCI-H23; read-out: pTGI (converted)): 74.1 µM | Activity (786-0 [1]): 86.28% | GI50 (MCF7; read-out: GI50): 1.23 µM | CC50 (MCF7; [3]): > 100 µM | TGI (MCF7; read-out: TGI): > 100 µM | GI50 (MCF7; read-out: pGI50 (converted)): 12.3 µM | CC50 (MCF7; [4]): > 100 µM | TGI (MCF7; read-out: pTGI (converted)): > 100 µM | GI50 (786-0 [2]): 2.3 µM | LC50 (786-0 [2]): 8.6 µM | TGI (786-0 [2]): 4.47 µM | GI50 (HOP-92): 4 µM | TGI (HOP-92): 38.3 µM | CC50 (HOP-92; [3]): > 100 µM
